Laboratory results reported in ChEMBL document CHEMBL4043093, “2-Oxo-3, 4-dihydropyrimido[4, 5-d]pyrimidinyl derivatives as new irreversible pan fibroblast growth factor receptor (FGFR) inhibitors” (Eur J Med Chem, 2017).

Experiments:
[1] = target: 5'-AMP-activated protein kinase catalytic subunit alpha-2 (Homo sapiens) (UniProt P54646); test: Inhibition of wild-type human partial length AMPK alpha2 (M1 to E306 residues) expressed in Escherichia coli BL21 assessed as residual activity at 1000 nM after 30 mins by Kinomescan method relative to control
[2] = target: Serine/threonine-protein kinase 4 (Homo sapiens) (UniProt Q13043); test: Inhibition of wild-type human full length MST1 (M1 to F487 residues) expressed in Escherichia coli BL21 assessed as residual activity at 1000 nM after 30 mins by Kinomescan method relative to control
Method in brief: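 Single-concentration screen at 1 µM across a 456-kinase KINOMEscan panel. The read-out is Percent Control for each kinase.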

[3] = target: Serine/threonine-protein kinase 10 (Homo sapiens) (UniProt O94804); test: Inhibition of wild-type human partial length LOK (E16 to V314 residues) expressed in Escherichia coli BL21 assessed as residual activity at 1000 nM after 30 mins by Kinomescan method relative to control
[4] = target: Serine/threonine-protein kinase pim-3 (Homo sapiens) (UniProt Q86V86); test: Inhibition of wild-type human partial length PIM3 (G16 to A317 residues) expressed in Escherichia coli BL21 assessed as residual activity at 1000 nM after 30 mins by Kinomescan method relative to control
[5] = target: Tyrosine-protein kinase JAK3 (Homo sapiens) (UniProt P52333); test: Inhibition of wild-type human partial length JAK3 JH1 catalytic domain (I781 to S1124 residues) expressed in HEK293 cells assessed as residual activity at 1000 nM after 30 mins by Kinomescan method relative to control; assay type: cell-based
[6] = system: Epidermal growth factor receptor (Homo sapiens), P00533 [T790M]; test: Inhibition of human partial length EGFR T790M mutant (R669 to G1022 residues) expressed in HEK293 cells assessed as residual activity at 1000 nM after 30 mins by Kinomescan method relative to control; assay type: cell-based
Method in brief: (§1)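 KINOMEscan binding panel of 456 kinases, with the test compound at a single concentration of 1 µM. Read-out is Percent Control.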

[7] = system: Epidermal growth factor receptor (Homo sapiens), P00533 [G719S]; test: Inhibition of human partial length EGFR G719S mutant (R669 to V1011 residues) expressed in Escherichia coli BL21 assessed as residual activity at 1000 nM after 30 mins by Kinomescan method relative to control; method in brief: as §1
[8] = target: Vascular endothelial growth factor receptor 3 (Homo sapiens) (UniProt P35916); test: Inhibition of wild-type human partial length FLT4 (E821 to E1196 residues) expressed in Escherichia coli BL21 assessed as residual activity at 1000 nM after 30 mins by Kinomescan method relative to control
[9] = target: Ribosomal protein S6 kinase alpha-4 (Homo sapiens) (UniProt O75676); test: Inhibition of wild-type human partial length C-terminal RPS6KA4 kinase domain 2 (M375 to T705 residues) expressed in HEK293 cells assessed as residual activity at 1000 nM after 30 mins by Kinomescan method relative to control; assay type: cell-based
[10] = target: Serine/threonine-protein kinase TBK1 (Homo sapiens) (UniProt Q9UHD2); test: Inhibition of wild-type human full length TBK1 (M1 to L729 residues) expressed in HEK293 cells assessed as residual activity at 1000 nM after 30 mins by Kinomescan method relative to control; assay type: cell-based
[11] = target: Tyrosine-protein kinase JAK1 (Homo sapiens) (UniProt P23458); test: Inhibition of wild-type human partial length JAK1 JH1 catalytic domain (V856 to K1154 residues) expressed in Escherichia coli BL21 assessed as residual activity at 1000 nM after 30 mins by Kinomescan method relative to control
[12] = target: Calcium/calmodulin-dependent protein kinase type II subunit gamma (Homo sapiens) (UniProt Q13555); test: Inhibition of wild-type human partial length CAMK2G (R9 to A303 residues) expressed in Escherichia coli BL21 assessed as residual activity at 1000 nM after 30 mins by Kinomescan method relative to control
[13] = target: SRSF protein kinase 1 (Homo sapiens) (UniProt Q96SB4); test: Inhibition of wild-type human full length SRPK1 (M1 to S655 residues) expressed in Escherichia coli BL21 assessed as residual activity at 1000 nM after 30 mins by Kinomescan method relative to control
[14] = target: Mast/stem cell growth factor receptor Kit (Homo sapiens) (UniProt P10721); test: Inhibition of wild-type human partial length autoinhibited KIT (Y545 to D952 residues) expressed in HEK293 cells assessed as residual activity at 1000 nM after 30 mins by Kinomescan method relative to control; assay type: cell-based
[15] = target: Serine/threonine-protein kinase PLK1 (Homo sapiens) (UniProt P53350); test: Inhibition of wild-type human partial length PLK1 (A33 to F325 residues) expressed in HEK293 cells assessed as residual activity at 1000 nM after 30 mins by Kinomescan method relative to control; assay type: cell-based
[16] = system: Proto-oncogene tyrosine-protein kinase receptor Ret (Homo sapiens), P07949 [V804L]; test: Inhibition of human partial length RET V804L mutant (E713 to D1014 residues) expressed in Escherichia coli BL21 assessed as residual activity at 1000 nM after 30 mins by Kinomescan method relative to control
Method in brief: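 Single-point screen at a fixed 1 µM, run within a 456-kinase DiscoveRx KINOMEscan panel. Each kinase's read-out is Percent Control, i.e. signal relative to a control without compound. Hits were scored by a Percent Control < 35 cut-off, and an S(35) selectivity score was calculated across the non-mutant kinases.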

[17] = target: Rho-associated protein kinase 1 (Homo sapiens) (UniProt Q13464); test: Inhibition of wild-type human partial length ROCK1 (M1 to R415 residues) expressed in HEK293 cells assessed as residual activity at 1000 nM after 30 mins by Kinomescan method relative to control; assay type: cell-based
[18] = system: Hepatocyte growth factor receptor (Homo sapiens), P08581 [M1250T]; test: Inhibition of human partial length MET M1250T mutant (D1010 to S1367 residues) expressed in Escherichia coli BL21 assessed as residual activity at 1000 nM after 30 mins by Kinomescan method relative to control; method in brief: as §1
[19] = target: Serine/threonine-protein kinase NIM1 (Homo sapiens) (UniProt Q8IY84); test: Inhibition of wild-type human partial length NIM1 (Q44 to N355 residues) expressed in HEK293 cells assessed as residual activity at 1000 nM after 30 mins by Kinomescan method relative to control; assay type: cell-based
[20] = target: Calcium/calmodulin-dependent protein kinase type 1G (Homo sapiens) (UniProt Q96NX5); test: Inhibition of wild-type human partial length CAMK1G (M1 to A342 residues) expressed in Escherichia coli BL21 assessed as residual activity at 1000 nM after 30 mins by Kinomescan method relative to control
[21] = target: Tyrosine-protein kinase receptor Tie-1 (Homo sapiens) (UniProt P35590); test: Inhibition of wild-type human partial length TIE1 (T819 to A1138 residues) expressed in Escherichia coli BL21 assessed as residual activity at 1000 nM after 30 mins by Kinomescan method relative to control

Sequence of Serine/threonine-protein kinase NIM1 (Homo sapiens) (Q8IY84 whole entry, the tested form may be a part): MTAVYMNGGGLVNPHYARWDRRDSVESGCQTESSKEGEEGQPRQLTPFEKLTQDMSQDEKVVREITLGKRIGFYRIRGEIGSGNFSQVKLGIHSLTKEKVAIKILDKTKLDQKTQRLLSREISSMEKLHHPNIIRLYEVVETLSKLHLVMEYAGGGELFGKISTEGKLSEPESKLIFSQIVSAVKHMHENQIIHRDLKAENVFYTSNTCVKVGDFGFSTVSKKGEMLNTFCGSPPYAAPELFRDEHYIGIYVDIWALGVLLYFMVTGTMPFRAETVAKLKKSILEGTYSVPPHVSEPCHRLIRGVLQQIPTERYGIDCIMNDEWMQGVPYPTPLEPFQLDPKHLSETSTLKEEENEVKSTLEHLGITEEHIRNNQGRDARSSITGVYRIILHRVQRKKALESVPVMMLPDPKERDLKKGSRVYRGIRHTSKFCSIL
Sequence of SRSF protein kinase 1 (Homo sapiens) (Q96SB4 whole entry, the tested form may be a part): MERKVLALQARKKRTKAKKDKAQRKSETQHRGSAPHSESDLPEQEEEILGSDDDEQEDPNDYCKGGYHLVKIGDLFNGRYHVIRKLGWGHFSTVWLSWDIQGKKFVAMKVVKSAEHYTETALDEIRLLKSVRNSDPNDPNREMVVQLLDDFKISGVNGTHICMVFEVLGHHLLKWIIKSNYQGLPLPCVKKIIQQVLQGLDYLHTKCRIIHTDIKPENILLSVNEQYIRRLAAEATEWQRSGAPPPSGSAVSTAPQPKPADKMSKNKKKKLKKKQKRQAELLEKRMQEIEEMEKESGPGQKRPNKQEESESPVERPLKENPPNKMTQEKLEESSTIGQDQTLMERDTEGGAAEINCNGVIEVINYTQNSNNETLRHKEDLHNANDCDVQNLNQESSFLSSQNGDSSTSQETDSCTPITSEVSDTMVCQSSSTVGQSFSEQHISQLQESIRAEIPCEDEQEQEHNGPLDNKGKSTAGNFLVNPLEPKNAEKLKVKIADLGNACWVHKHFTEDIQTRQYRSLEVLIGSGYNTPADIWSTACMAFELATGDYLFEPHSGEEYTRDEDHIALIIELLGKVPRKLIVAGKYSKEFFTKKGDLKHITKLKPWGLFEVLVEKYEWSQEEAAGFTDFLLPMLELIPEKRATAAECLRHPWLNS
Sequence of Serine/threonine-protein kinase 4 (Homo sapiens) (Q13043 whole entry, the tested form may be a part): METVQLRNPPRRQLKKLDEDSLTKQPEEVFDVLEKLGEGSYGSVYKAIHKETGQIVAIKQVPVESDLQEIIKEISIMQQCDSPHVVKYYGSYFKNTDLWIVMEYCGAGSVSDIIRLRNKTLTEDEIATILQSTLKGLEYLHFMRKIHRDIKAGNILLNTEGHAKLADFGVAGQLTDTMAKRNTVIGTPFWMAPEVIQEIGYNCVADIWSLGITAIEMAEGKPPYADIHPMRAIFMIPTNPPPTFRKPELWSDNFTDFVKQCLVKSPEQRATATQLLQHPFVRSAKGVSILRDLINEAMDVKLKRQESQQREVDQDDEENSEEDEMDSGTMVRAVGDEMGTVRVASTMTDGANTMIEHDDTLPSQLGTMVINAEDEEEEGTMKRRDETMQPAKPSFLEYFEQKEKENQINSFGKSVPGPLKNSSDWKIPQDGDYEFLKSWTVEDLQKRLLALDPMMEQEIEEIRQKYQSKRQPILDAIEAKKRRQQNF
Sequence of Ribosomal protein S6 kinase alpha-4 (Homo sapiens) (O75676 whole entry, looked up, the tested form may be a part): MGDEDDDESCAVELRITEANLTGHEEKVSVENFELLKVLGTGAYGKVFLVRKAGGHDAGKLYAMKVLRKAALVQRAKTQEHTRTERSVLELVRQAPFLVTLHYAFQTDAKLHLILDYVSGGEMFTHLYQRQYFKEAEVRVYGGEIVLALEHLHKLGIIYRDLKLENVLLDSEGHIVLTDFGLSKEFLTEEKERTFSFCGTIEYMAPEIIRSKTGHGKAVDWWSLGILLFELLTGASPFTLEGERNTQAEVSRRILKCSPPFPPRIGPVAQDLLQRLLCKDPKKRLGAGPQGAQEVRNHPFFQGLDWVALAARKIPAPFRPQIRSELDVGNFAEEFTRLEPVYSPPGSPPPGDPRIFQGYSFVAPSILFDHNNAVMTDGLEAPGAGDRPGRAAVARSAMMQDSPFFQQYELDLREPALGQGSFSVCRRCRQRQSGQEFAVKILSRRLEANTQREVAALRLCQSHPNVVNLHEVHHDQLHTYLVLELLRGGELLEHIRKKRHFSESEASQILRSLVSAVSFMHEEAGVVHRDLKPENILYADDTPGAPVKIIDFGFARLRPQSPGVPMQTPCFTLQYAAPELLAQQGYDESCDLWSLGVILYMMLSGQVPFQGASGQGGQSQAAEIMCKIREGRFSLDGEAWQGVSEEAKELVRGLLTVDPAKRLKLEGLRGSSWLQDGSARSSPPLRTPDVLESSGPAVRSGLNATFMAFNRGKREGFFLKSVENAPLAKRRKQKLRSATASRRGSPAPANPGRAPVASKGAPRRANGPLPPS
Sequence of Vascular endothelial growth factor receptor 3 (Homo sapiens) (P35916 whole entry, the tested form may be a part): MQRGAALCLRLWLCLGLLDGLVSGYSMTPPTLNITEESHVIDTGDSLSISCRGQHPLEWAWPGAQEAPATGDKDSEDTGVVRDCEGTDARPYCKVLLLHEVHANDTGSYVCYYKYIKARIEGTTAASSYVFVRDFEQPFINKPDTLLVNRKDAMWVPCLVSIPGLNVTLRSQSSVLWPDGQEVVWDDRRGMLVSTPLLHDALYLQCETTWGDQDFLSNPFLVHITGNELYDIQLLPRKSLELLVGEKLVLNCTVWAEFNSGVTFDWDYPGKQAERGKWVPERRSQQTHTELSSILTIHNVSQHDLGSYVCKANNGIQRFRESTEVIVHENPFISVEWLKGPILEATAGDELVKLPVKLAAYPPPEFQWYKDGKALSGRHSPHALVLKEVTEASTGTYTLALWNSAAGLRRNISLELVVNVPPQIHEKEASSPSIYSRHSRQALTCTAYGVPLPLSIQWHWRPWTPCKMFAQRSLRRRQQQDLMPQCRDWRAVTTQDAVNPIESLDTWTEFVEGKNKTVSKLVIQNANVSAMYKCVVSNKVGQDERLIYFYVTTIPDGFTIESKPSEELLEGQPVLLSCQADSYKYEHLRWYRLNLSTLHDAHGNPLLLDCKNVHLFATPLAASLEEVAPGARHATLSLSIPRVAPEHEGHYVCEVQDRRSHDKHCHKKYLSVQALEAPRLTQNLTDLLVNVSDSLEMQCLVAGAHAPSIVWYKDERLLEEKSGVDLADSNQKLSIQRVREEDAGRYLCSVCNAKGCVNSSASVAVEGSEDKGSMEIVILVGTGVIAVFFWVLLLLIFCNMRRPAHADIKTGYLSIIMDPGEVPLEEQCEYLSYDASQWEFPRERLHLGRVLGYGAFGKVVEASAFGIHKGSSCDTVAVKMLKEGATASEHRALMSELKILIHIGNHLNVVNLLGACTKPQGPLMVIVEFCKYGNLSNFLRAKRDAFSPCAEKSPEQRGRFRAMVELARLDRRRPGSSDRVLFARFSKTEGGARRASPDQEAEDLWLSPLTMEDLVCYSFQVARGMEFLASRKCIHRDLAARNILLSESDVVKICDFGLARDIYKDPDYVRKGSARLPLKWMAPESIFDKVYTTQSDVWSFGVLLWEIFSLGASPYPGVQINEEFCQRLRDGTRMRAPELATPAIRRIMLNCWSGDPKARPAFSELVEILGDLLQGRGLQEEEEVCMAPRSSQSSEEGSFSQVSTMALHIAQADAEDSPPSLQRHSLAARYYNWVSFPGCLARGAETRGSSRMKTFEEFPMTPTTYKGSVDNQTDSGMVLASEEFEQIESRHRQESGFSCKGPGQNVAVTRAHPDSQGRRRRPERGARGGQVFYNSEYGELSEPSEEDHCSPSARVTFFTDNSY
Sequence of Serine/threonine-protein kinase 10 (Homo sapiens) (O94804 whole entry, looked up, the tested form may be a part): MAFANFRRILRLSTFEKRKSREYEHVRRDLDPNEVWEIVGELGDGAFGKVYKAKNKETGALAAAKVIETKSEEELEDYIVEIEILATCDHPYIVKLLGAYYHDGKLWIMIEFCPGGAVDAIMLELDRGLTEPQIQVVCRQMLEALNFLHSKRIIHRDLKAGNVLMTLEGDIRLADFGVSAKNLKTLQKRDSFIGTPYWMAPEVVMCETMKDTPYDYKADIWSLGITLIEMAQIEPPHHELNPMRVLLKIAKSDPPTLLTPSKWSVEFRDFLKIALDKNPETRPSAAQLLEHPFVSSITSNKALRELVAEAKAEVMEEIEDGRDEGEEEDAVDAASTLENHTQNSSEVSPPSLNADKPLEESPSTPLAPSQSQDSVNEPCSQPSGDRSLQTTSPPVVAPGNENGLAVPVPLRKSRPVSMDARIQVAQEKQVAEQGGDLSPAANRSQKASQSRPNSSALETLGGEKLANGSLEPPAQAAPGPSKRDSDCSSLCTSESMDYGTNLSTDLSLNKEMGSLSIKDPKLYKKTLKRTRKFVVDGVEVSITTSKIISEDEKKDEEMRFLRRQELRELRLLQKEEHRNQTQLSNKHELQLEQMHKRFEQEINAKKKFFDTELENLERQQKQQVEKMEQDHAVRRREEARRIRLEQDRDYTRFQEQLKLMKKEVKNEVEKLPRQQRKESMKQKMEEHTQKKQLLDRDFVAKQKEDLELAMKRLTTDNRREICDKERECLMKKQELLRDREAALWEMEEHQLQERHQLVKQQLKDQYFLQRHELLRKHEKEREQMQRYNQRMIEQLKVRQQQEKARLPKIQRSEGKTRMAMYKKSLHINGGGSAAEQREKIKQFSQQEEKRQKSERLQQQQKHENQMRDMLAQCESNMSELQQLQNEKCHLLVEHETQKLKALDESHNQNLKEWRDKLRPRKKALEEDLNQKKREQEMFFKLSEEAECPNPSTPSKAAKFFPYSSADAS

Question: For COc1cc(OC)c(Cl)c(N2Cc3cnc(Nc4ccc(F)cc4)nc3N(C3CCN(C(=O)/C=C/CN(C)C)CC3)C2=O)c1Cl, which Activity [1] is on record?
Answer: 89%

Question: What about the Activity [2] of the same compound?
Answer: 81%

Question: And the Activity [3]?
Answer: 34%

Question: What about the Activity [4] of the same compound?
Answer: 100%

Question: And the Activity [5]?
Answer: 98%

Question: What about the Activity [6] of the same compound?
Answer: 94%

Question: What about the Activity [7] of the same compound?
Answer: 87%

Question: What about the Activity [8] of the same compound?
Answer: 2.7%

Question: And the Activity [9]?
Answer: 93%

Question: What about the Activity [10] of the same compound?
Answer: 92%

Question: And the Activity [11]?
Answer: 93%

Question: And the Activity [12]?
Answer: 100%

Question: And the Activity [13]?
Answer: 80%

Question: What about the Activity [14] of the same compound?
Answer: 90%

Question: What about the Activity [15] of the same compound?
Answer: 100%

Question: And the Activity [16]?
Answer: 94%

Question: And the Activity [17]?
Answer: 100%

Question: What about the Activity [18] of the same compound?
Answer: 100%

Question: And the Activity [19]?
Answer: 100%

Question: And the Activity [20]?
Answer: 100%

Question: What about the Activity [21] of the same compound?
Answer: 19%
